{"data": "Measurements of several laboratories", "target": "Rhodopsin kinase GRK1 (GRK1, Homo sapiens, UniProt Q15835)", "Residues used in one study (Q15835 1-563)": "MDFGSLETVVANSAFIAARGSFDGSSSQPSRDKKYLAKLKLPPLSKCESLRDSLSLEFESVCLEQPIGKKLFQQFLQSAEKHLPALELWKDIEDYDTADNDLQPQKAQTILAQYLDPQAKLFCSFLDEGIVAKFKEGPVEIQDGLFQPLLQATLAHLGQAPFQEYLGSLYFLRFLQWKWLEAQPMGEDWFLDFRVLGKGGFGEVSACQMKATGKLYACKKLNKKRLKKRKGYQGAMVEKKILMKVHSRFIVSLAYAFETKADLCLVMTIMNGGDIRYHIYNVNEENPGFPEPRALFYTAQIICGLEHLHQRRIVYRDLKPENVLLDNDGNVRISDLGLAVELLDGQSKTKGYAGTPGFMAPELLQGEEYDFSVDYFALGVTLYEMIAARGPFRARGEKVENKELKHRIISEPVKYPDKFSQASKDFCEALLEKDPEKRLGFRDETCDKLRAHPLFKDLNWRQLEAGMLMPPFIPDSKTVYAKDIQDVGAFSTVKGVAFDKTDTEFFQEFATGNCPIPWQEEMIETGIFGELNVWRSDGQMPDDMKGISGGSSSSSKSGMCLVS", "note": "Lines come from different studies, so protocols differ."}
{"Structure (SMILES)": "CC(C)S(=O)(=O)c1ccc2nccc(Nc3ccc4sc(C5CCCC5)nc4c3)c2c1", "observed": "enzyme activity", "mode": "inhibitor", "tested at": "1 µM", "endpoint": "activity vs control", "value": "112%"}
{"Structure (SMILES)": "CCCCC(=O)Nc1ccc(-c2ccc3ncn(CCC)c(=O)c3c2)cn1", "observed": "binding", "method": "competition with immobilised ligand", "tested at": "0.5 µM", "endpoint": "remaining binding", "value": "96%"}
{"Structure (SMILES)": "COc1ccc2oc(-c3ccc4nc(N)oc4c3)c/c(=N\\c3ccccc3NC(=O)CCN)c2c1", "observed": "binding", "tested at": "1 µM", "endpoint": "remaining binding", "value": "98%"}
{"Structure (SMILES)": "C=CC(=O)N1CCC([C@@H]2CCNc3c(C(N)=O)c(-c4ccc(Oc5ccccc5)cc4)nn32)CC1", "observed": "enzyme activity", "mode": "inhibitor", "tested at": "1 µM", "endpoint": "inhibition", "value": "34%"}
{"Structure (SMILES)": "C[C@H]1CC[C@H](n2c3cnccc3c3cnc(Nc4ccc5c(n4)CCN(C(=O)CO)C5)nc32)CC1", "observed": "cell-free assay", "tested at": "1 µM", "endpoint": "remaining signal", "value": "100%"}
{"Structure (SMILES)": "C1=C/COCc2cc(ccc2OCCN2CCCC2)Nc2nccc(n2)-c2cccc(c2)COC/1", "observed": "binding", "tested at": "0.1 µM", "endpoint": "remaining binding", "value": "94%"}
{"Structure (SMILES)": "CO[C@@H]1[C@H](N(C)C(=O)c2ccccc2)C[C@H]2O[C@]1(C)n1c3ccccc3c3c4c(c5c6ccccc6n2c5c31)C(=O)NC4", "observed": "enzyme activity", "mode": "inhibitor", "tested at": "1 µM", "endpoint": "inhibition", "value": "94%"}
{"Structure (SMILES)": "COc1ccc2[nH]c3c4[nH]c5ccc(OC)cc5c4c4c(c3c2c1)C(=O)NC4=O", "observed": "binding", "tested at": "1 µM", "endpoint": "remaining binding", "value": "95%"}
